High-throughput results from PubChem.
INS-1E ATP HTS: protection of INS-1E cells from cytokine death, primary screen, ATP luminescence, single point | 20,000 tested, 0.1% active | protection from cytokine-induced ATP loss, % at 10 µM | INS-1E cytokine-induced death, 48 h; normalised: neutral wells 0, positive control 100;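 active = mean replicate protection from cytokine-induced ATP loss at least 50% and at least 75% of replicates each reaching 50%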
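Test system: INS-1E rat cells | Quantity: 8000 cells per well | Medium: Phenol-red-free RPMI with 5% fetal bovine serum | Reagent: Cytokine cocktail of IFN-γ, TNF-α and IL-1β | Doses: One compound concentration, pin transfer | Timing: 48 h co-treatment, 10 min post-lysis read | Technique: Luminescent ATP assay (CellTiter-Glo)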
YB-1 expr inh: inhibitors of YB-1 gene expression, primary screen, cell-based, fluorescence. U2OS, qRT-PCR YB-1 vs CDIP delta delta Cp, 16 h; stronger effect = higher value; zero = DMSO, each unit about twofold. delta delta Cp (YB-1 minus CDIP) (test concentration not listed). 30,000 tested, 0.37% active;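 active = delta delta Cp rounded down to an integer at or above 3, about 3 SD of DMSO wells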;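 note: higher means less YB-1 transcript or more CDIP transcript relative to DMSO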
T cruzi intra: inhibitors of intracellular Trypanosoma cruzi, primary screen, cell-based, plate reader, single point, set 2; activity score (inhibition), % at 5.01 µM; 22,000 tested, 4.9% active; intracellular Trypanosoma cruzi in host cells; in the data active = activity score above about 55%;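 note: parasites and compound incubated about four days before reading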
Numbers stand for hits. Shown is part of a subset that was picked to be rich in hits.

For Cc1ccc(S(=O)(=O)Nc2cccc3c2O[C@@H](CN(C)Cc2ccc(C(=O)Nc4ccccc4N)cc2)[C@@H](C)CN([C@@H](C)CO)C3=O)cc1 the results were INS-1E ATP HTS inactive, YB-1 expr inh inactive and T cruzi intra 64.
C[C@H](CO)N1C[C@H](C)[C@H](CN(C)Cc2ccc(Cl)c(Cl)c2)Oc2ccc(NC(=O)Nc3ccc4c(c3)OCO4)cc2CC1=O was read as INS-1E ATP HTS inactive, YB-1 expr inh inactive and T cruzi intra 80.0.
`CSc1sc(C(=O)/C=C/N(C)C)c(-c2ccccc2)c1C#N` gave YB-1 expr inh inactive.
Screening C[C@H](CO)N1C[C@H](C)[C@@H](CN(C)S(=O)(=O)c2ccc(Cl)cc2)Oc2c(NC(=O)c3ccc(-c4nccs4)cc3)cccc2C1=O returned INS-1E ATP HTS inactive, YB-1 expr inh inactive and T cruzi intra inactive.
For Cc1c(C#N)c(Sc2ccccc2Cl)nc2ccccc12 the results were YB-1 expr inh inactive.
O=C1NCCN1CCNC(=S)Nc1cc(C(F)(F)F)cc(C(F)(F)F)c1 was read as YB-1 expr inh inactive.
For COc1ccc(S(=O)(=O)Nc2ccc3c(c2)C(=O)N([C@H](C)CO)C[C@H](C)[C@H](CN(C)S(=O)(=O)c2ccc(OC)cc2)O3)cc1 the results were YB-1 expr inh inactive and T cruzi intra inactive.
Screening C[C@@H]1CN([C@H](C)CO)C(=O)Cc2cc(NC(=O)Nc3ccc(F)cc3)ccc2O[C@H]1CN(C)CC1CCCCC1 returned INS-1E ATP HTS inactive, YB-1 expr inh inactive and T cruzi intra 60.
`Cc1cc(N(Cc2cccc(Cl)c2Cl)C(=O)c2ccccc2)no1` gave YB-1 expr inh inactive.
Screening C[C@H](CO)N1C[C@H](C)[C@@H](CN(C)CC2CCCCC2)Oc2c(NC(=O)c3ccncc3)cccc2C1=O returned INS-1E ATP HTS inactive, YB-1 expr inh inactive and T cruzi intra 56.6.
`COc1ccc([C@H]2Oc3cc(O)cc(O)c3C(=O)[C@@H]2O)cc1` gave YB-1 expr inh inactive.
Screening NCCCCCNC(=O)[C@@H]1C[C@@H]2C(=O)N3CCC[C@H]3C(=O)N2[C@@H]1c1ccc(O)cc1 returned YB-1 expr inh inactive.
Screening Cc1ccc(S(=O)(=O)Nc2cccc3c2O[C@H](CN(C)Cc2ccc(C(=O)Nc4ccccc4N)cc2)[C@H](C)CN([C@H](C)CO)C3=O)cc1 returned INS-1E ATP HTS inactive, YB-1 expr inh inactive and T cruzi intra inactive.
Screening C[C@H](CO)N1C[C@H](C)[C@H](CN(C)Cc2ccc(Cl)c(Cl)c2)Oc2ccc(NC(=O)Nc3ccccc3)cc2CC1=O returned INS-1E ATP HTS inactive, YB-1 expr inh inactive and T cruzi intra 74.8.
C[C@@H]1CN([C@@H](C)CO)C(=O)c2cc(NS(=O)(=O)c3ccc(Cl)cc3)ccc2O[C@H]1CN(C)Cc1ccc(Cl)c(Cl)c1 was read as INS-1E ATP HTS inactive, YB-1 expr inh inactive and T cruzi intra 58.
`C[C@@H]1CN([C@H](C)CO)C(=O)c2cccc(NS(=O)(=O)c3ccc(F)cc3)c2O[C@@H]1CN(C)C(=O)NC1CCCCC1` gave INS-1E ATP HTS inactive, YB-1 expr inh inactive and T cruzi intra inactive.
Screening C[C@H]1CN([C@@H](C)CO)C(=O)Cc2cc(NC(=O)Nc3ccc(F)cc3)ccc2O[C@H]1CN(C)Cc1ccc2c(c1)OCO2 returned INS-1E ATP HTS inactive, YB-1 expr inh inactive and T cruzi intra inactive.
CCC(C)CCCCCCCCC1CC(=O)NC(CCC(N)=O)C(=O)NC(CC(C)C)C(=O)NC(CC(C)C)C(=O)NC(C(C)C)C(=O)NC(CC(=O)O)C(=O)NC(CC(C)C)C(=O)NC(C(C)C)C(=O)O1 (centres undefined) was read as YB-1 expr inh inactive.
COc1ccc(NC(=O)Nc2ccc3c(c2)C(=O)N([C@H](C)CO)C[C@H](C)[C@@H](CN(C)C(=O)Nc2ccc(C(F)(F)F)cc2)OCCCC[C@@H](C)O3)cc1 was read as INS-1E ATP HTS inactive, YB-1 expr inh inactive and T cruzi intra 69.
Screening CN/C(=C/[N+](=O)[O-])NCCSCc1csc(CN(C)C)n1 returned YB-1 expr inh 3.8.
C[C@@H]1CN([C@H](C)CO)C(=O)c2cccc(NC(=O)CCCCCC(=O)Nc3ccccc3N)c2O[C@@H]1CN(C)Cc1ccc(C(F)(F)F)cc1 was read as INS-1E ATP HTS inactive, YB-1 expr inh inactive and T cruzi intra inactive.
